Rows were chosen to be rich in hits. Some 1.7% of all compounds tested hit in one or more screens of this group.
STEP block = STEP (human) phosphatase inhibition. 360,000 compounds, 0.25% hits. recombinant STEP, OMFP fluorogenic substrate, fluorescence. P54829. inhibition, % at 20 µM;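 active = inhibition at 20 µM, scaled per plate between control wells, above about 37%, limit read from the data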;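 note: 0% = DMSO with enzyme and substrate and 100% = substrate only without enzyme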
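Assay system: isolated STEP enzyme. Buffer or medium: pH 6.0 Bis-Tris with DTT and Tween 20. Also added: fluorogenic phosphatase substrate OMFP at 25 µM final. Dosing: 20 µM, 1% DMSO. Timing: 20 min reaction, room temperature, in the dark. Measured by: fluorescence intensity, excitation 480 nm, emission 540 nm. Evaluation: normalized % inhibition.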
Scp-1 inhibitor = Scp-1 (human) phosphatase inhibition | Q9GZU7 | Recombinant Scp1, phosphopeptide, malachite green phosphate absorbance | inhibition, % at 20 µM | 340,000 compounds, 0.88% hits | AID 493091;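 active = inhibition above about 50% at 20 µM, limit read from the data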;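 note: plate controls were DMSO wells with enzyme for no effect and wells lacking enzyme for full effect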
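Times: enzyme reaction 45 min at room temperature, colour 5 min, stabilisation 30 min. Material: SCP-1 catalytic fragment, aa 76-261. Medium: Acidic Tris acetate buffer with magnesium and detergent. Signal: colorimetric free-phosphate detection, absorbance 630 nm. Read-out basis: % inhibition of SCP-1 phosphate liberation. Reagent: Phosphorylated 17-residue peptide substrate.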
SUMO1 PPI mod = modulators of human SUMO1-mediated protein-protein interactions | P63165 | SUMO1 binding to a labelled peptide, TR-FRET, 1 h | inhibition, % at 20 µM | 360,000 compounds, 0.33% hits | AID 602429; in the data active = inhibition above about 37%
LMPTP block = LMPTP (human) inhibition; P24666; 360,000 compounds, 0.22% hits; recombinant LMPTP-A, OMFP fluorogenic substrate, fluorescence intensity; inhibition, % at 20 µM;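 active = compounds that cut the enzyme signal by at least half of the control window in the single-dose screen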;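 note: plate controls were DMSO wells with enzyme plus substrate for no effect and substrate without enzyme for full effect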
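Assay system: LMPTP-A phosphatase enzyme | Input: 0.625 nM enzyme | Also added: Fluorogenic phosphatase substrate OMFP at 400 µM final | Compound dosing: One test concentration per compound, 20 µM, with 3% DMSO overall | Schedule: 50 min enzyme reaction at room temperature, protected from light | Signal: Fluorescence intensity | Benchmarks: no-enzyme and uninhibited controls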
DNMT1 block = DNMT1 (human) enzyme inhibition; 360,000 compounds, 0.83% hits; P26358; inhibition (reported as % activation of signal), % at 10 µM; DNMT1 molecular beacon, Hinp1I cleavage, fluorescence; in the data active = inhibition above about 50%
Target sequence (P26358 504-1616 limits assumed): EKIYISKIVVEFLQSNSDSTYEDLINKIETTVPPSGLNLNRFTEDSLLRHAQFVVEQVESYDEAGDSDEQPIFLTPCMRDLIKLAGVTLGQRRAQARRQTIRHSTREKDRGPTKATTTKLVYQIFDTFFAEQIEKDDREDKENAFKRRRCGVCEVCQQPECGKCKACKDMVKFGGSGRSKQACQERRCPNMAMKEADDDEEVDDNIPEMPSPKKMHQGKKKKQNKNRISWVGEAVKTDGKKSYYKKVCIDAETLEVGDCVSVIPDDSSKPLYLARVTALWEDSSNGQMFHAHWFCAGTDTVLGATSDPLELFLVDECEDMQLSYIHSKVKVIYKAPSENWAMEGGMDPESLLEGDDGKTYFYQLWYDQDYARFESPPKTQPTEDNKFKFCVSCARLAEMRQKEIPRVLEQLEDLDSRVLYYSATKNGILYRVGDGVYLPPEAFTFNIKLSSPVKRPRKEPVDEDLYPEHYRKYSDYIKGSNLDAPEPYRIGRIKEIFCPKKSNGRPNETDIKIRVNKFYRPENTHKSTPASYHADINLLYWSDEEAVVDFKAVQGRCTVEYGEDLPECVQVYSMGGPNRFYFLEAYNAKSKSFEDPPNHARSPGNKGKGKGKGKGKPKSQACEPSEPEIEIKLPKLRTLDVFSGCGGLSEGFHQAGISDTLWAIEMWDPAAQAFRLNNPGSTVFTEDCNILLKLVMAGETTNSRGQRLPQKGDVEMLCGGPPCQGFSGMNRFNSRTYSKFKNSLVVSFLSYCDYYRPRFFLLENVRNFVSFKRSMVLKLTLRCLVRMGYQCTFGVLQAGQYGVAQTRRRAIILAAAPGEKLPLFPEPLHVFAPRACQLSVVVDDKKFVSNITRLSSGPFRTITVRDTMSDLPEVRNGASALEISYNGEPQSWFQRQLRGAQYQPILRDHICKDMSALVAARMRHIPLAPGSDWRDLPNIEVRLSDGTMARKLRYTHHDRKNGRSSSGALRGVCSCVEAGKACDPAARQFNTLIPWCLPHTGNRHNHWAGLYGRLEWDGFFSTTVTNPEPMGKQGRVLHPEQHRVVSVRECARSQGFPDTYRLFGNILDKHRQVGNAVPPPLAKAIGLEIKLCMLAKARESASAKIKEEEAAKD
An asterisk follows results filed as active.

How did CCC1C2CC3C4N(C)c5ccccc5C45CC(C2C5O)N3C1O (stereo unspecified) do in these assays?
STEP block: -1; SUMO1 PPI mod: -1; LMPTP block: 0; DNMT1 block: 0

What do the screens show for `Nc1c(Br)cc2c3c(cccc13)-c1ccccc1-2`?
Scp-1 inhibitor: -3

Results for Nc1c(C(=O)NCc2ccco2)c2nc3ccccc3nc2n1Cc1ccc(F)cc1 ?
STEP block: -12; Scp-1 inhibitor: -4; SUMO1 PPI mod: 40*; LMPTP block: 8; DNMT1 block: 21

How did O=C(O)c1cc[c]([Hg][Cl])cc1 do in these assays?
STEP block: -3; Scp-1 inhibitor: 96*; SUMO1 PPI mod: 0; LMPTP block: -1; DNMT1 block: 29

What do the screens show for `CC[n+]1c(-c2ccccc2)c2cc(N)ccc2c2ccc(N)cc21`?
STEP block: 2; Scp-1 inhibitor: 5; SUMO1 PPI mod: -61; LMPTP block: 72*; DNMT1 block: 2

How did CC(C)C(O)(C(=O)OCC1=CCN2CCC(O)C12)C(C)O (stereo unspecified) do in these assays?
STEP block: -3; SUMO1 PPI mod: 0; LMPTP block: -5; DNMT1 block: -1

How did O=C(NCP(=O)(Oc1ccccc1)Oc1ccccc1)OCc1ccccc1 do in these assays?
STEP block: 0; SUMO1 PPI mod: 0; LMPTP block: 0; DNMT1 block: 2

How did C[C@@H]1CN([C@@H](C)CO)C(=O)CCCn2cc(nn2)CO[C@H]1CN(C)C(=O)Oc1ccc2ccccc2c1 do in these assays?
STEP block: -1; SUMO1 PPI mod: 3; LMPTP block: -1; DNMT1 block: 5

What do the screens show for `O=C1NC(=S)NC(=O)C1=Cc1ccc2c(c1)CCN2CCCCl`?
STEP block: 60*; Scp-1 inhibitor: 91*; SUMO1 PPI mod: 76*; LMPTP block: 77*; DNMT1 block: 102*

What do the screens show for `CCn1nc(/C=C/c2ccccc2)nc2c(=O)n(C)c(=O)nc1-2`?
STEP block: 69*; Scp-1 inhibitor: -9; SUMO1 PPI mod: 35; LMPTP block: 62*; DNMT1 block: 108*

How did Cc1ccc(N2C(=O)/C(=C/c3ccc(CN(CCC#N)S(C)(=O)=O)o3)C(=O)NC2=S)cc1 do in these assays?
STEP block: 19; Scp-1 inhibitor: 43; SUMO1 PPI mod: 39*; LMPTP block: 6; DNMT1 block: 110*

What do the screens show for `COc1ccc(/C=C2/C(=O)N(Cc3ccco3)C(=O)N(C(C)C)C2=O)cc1`?
STEP block: -3; Scp-1 inhibitor: -10; SUMO1 PPI mod: 43*; LMPTP block: 3; DNMT1 block: 94*

How did O=C1CC2OCC=C3CN4CCC56c7ccccc7N1C5C2C3CC46O (stereo unspecified) do in these assays?
STEP block: 3; SUMO1 PPI mod: 4; LMPTP block: 2; DNMT1 block: 6

Results for COc1ccc(C(=O)O)cc1OC ?
STEP block: -21; Scp-1 inhibitor: -4; SUMO1 PPI mod: 6; LMPTP block: -1; DNMT1 block: -5

What do the screens show for `COC(=O)c1nc(-c2ccc3c(n2)C(=O)C(N)=C(OC)C3=O)c(N)c(-c2ccc(OC)c(OC)c2O)c1C`?
STEP block: 3; Scp-1 inhibitor: -8; SUMO1 PPI mod: 14; LMPTP block: 1; DNMT1 block: 86*

Results for CCCCNC(=O)c1c(N)n(Cc2ccc3c(c2)OCO3)c2nc3ccccc3nc12 ?
STEP block: -2; Scp-1 inhibitor: 2; SUMO1 PPI mod: 64*; LMPTP block: 6; DNMT1 block: 15

What do the screens show for `c1ccc2c(c1)[IH]c1ccccc1-2`?
STEP block: 1; Scp-1 inhibitor: 8; SUMO1 PPI mod: -1; LMPTP block: 12; DNMT1 block: 53*

How did C[C@H]1COc2cc(N3CCN(C)CC3)ccc2S(=O)(=O)N1 do in these assays?
SUMO1 PPI mod: 1; LMPTP block: -4

How did COc1ccc2c3c([nH]c2c1)C(C)=NCC3 do in these assays?
STEP block: -7; Scp-1 inhibitor: -11; SUMO1 PPI mod: -30; LMPTP block: 2; DNMT1 block: -14

What do the screens show for `Cc1cc(C(C#N)c2ccc(Cl)cc2)c(Cl)cc1NC(=O)c1cc(I)cc(I)c1O` (stereo unspecified)?
STEP block: 10; Scp-1 inhibitor: 9; SUMO1 PPI mod: 51*; LMPTP block: 6; DNMT1 block: 74*

Results for Cc1ccccc1NC(=NCCCN1CC1)Nc1ccccc1C ?
STEP block: 8; Scp-1 inhibitor: 15; SUMO1 PPI mod: 34*; LMPTP block: 21; DNMT1 block: -100

Results for CCn1nc(-c2cccs2)nc2c(=O)n(C)c(=O)nc1-2 ?
STEP block: 65*; Scp-1 inhibitor: -7; SUMO1 PPI mod: 24; LMPTP block: 63*; DNMT1 block: 119*

What do the screens show for `C[C@]12CC[C@@H](O)CC1=CCC1C2CC[C@@]2(C)C1CC[C@@H]2O` (stereo partly specified)?
STEP block: 0; SUMO1 PPI mod: 0; LMPTP block: 0; DNMT1 block: 2

Results for NCCc1cc(O)c(O)cc1O ?
STEP block: -2; Scp-1 inhibitor: -9; SUMO1 PPI mod: 47*; LMPTP block: 79*; DNMT1 block: 118*

What do the screens show for `CC1=NCCc2c1[nH]c1cc(O)ccc21`?
STEP block: -3; Scp-1 inhibitor: -11; SUMO1 PPI mod: -41; LMPTP block: 2; DNMT1 block: 163*

Results for Cc1ccccc1N1C(=O)NC(=O)/C(=C\c2ccc3c(c2)CCCN3Cc2ccccc2)C1=O ?
STEP block: -6; Scp-1 inhibitor: -5; SUMO1 PPI mod: 3; LMPTP block: 3; DNMT1 block: 15

Results for COc1ccc(CCN)cc1O ?
STEP block: -4; Scp-1 inhibitor: -14; SUMO1 PPI mod: -3; LMPTP block: -3; DNMT1 block: -5

What do the screens show for `c1ccc2c(c1)-c1cccc3cccc-2c13`?
STEP block: 2; Scp-1 inhibitor: -13; SUMO1 PPI mod: 3; LMPTP block: 2; DNMT1 block: -5

What do the screens show for `Cc1ccc(/C=C2\C(=O)NC(=S)N(c3ccc(F)cc3)C2=O)o1`?
STEP block: 0; Scp-1 inhibitor: 29; SUMO1 PPI mod: 11; LMPTP block: 0; DNMT1 block: 35

Results for Clc1cccc(N2Cc3ccccc3-n3nncc3C2)c1 ?
STEP block: 1; SUMO1 PPI mod: 2; LMPTP block: 0; DNMT1 block: -4

What do the screens show for `COc1ccc(-n2c(/C=C/c3ccc(O)cc3)nc3ccccc3c2=O)cc1`?
STEP block: -2; Scp-1 inhibitor: -2; SUMO1 PPI mod: -19; LMPTP block: 3; DNMT1 block: -1

How did Cc1ccccc1NC(=O)c1cc(-c2ccccc2)n(CCCN2CCOCC2)c1C do in these assays?
STEP block: 3; Scp-1 inhibitor: -10; SUMO1 PPI mod: 3; LMPTP block: -3; DNMT1 block: 2
